Experiment: MAD study: plasma and urine pharmacokinetics
Assay type: in vivo, human
Conditions: for CLR (renal clearance), mean ± SD / CLR, geometric mean: MAD steady state
Summary of the method: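 Healthy males got oral doses for 14 days: 100 mg once daily fasted, or 100, 200 or 300 mg twice daily fed. Plasma was drawn pre-dose and […] on Day 1, pre-dose and at 3 h on Days 4, 7 and 12, and up to 120 h after the final Day 14 morning dose. Urine was collected over 24 h at steady state. LC–MS/MS, LLOQ 2 ng/mL; non-compartmental analysis.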

CN1C(=O)c2cccc(OC(F)F)c2[C@H]2C[C@@H]1c1nc3ccc(-c4cnc(C5(N)CCC5)nc4)cc3n12 [Balinatunfib]
C max, geometric mean (MAD Day 14, 100 mg QD fasted): (153) [31] ng/mL | C max, mean ± SD (MAD Day 14, 100 mg QD fasted): 161 ± 49.2 ng/mL | C trough, geometric mean (MAD Day 14, 100 mg QD fasted): (35.2) [31] ng/mL | C trough, mean ± SD (MAD Day 14, 100 mg QD fasted): 37.2 ± 11.5 ng/mL | CLss/F, geometric mean (MAD Day 14, 100 mg QD fasted): (59.5) [37] L/h | CLss/F, mean ± SD (MAD Day 14, 100 mg QD fasted): 62.5 ± 23.4 L/h | FLrel (relative fluctuation), geometric mean (MAD Day 14, 100 mg QD fasted): (168) [20] % | R ac (accumulation ratio), mean ± SD (MAD Day 14, 100 mg QD fasted): 2.52 ± 0.431 | R ac Cmax (accumulation ratio based on C max), mean ± SD (MAD Day 14, 100 mg QD fasted): 1.87 ± 0.400 | R ac, geometric mean (MAD Day 14, 100 mg QD fasted): (2.50) [17] | V z/F, geometric mean (MAD Day 14, 100 mg QD fasted): (2,530) [38] L | V z/F, mean ± SD (MAD Day 14, 100 mg QD fasted): 2,700 ± 1,020 L | t 1/2z, geometric mean (MAD Day 14, 100 mg QD fasted): (29.5) [28] h | t 1/2z, mean ± SD (MAD Day 14, 100 mg QD fasted): 30.3 ± 8.43 h | t max, median (min, max) (MAD Day 14, 100 mg QD fasted): 3.00 (2.00, 4.00) h | AUC0-tau, geometric mean (MAD Day 14, 200 mg BID fed): (4,990) [37] ng·h/mL | AUC0-tau, mean ± SD (MAD Day 14, 200 mg BID fed): 5,370 ± 2,010 ng·h/mL | C av, geometric mean (MAD Day 14, 200 mg BID fed): (416) [37] ng/mL | C av, mean ± SD (MAD Day 14, 200 mg BID fed): 448 ± 167 ng/mL | C max, geometric mean (MAD Day 14, 200 mg BID fed): (511) [35] ng/mL | C max, mean ± SD (MAD Day 14, 200 mg BID fed): 547 ± 193 ng/mL | C trough, geometric mean (MAD Day 14, 200 mg BID fed): (349) [43] ng/mL | C trough, mean ± SD (MAD Day 14, 200 mg BID fed): 383 ± 163 ng/mL | CLss/F, geometric mean (MAD Day 14, 200 mg BID fed): (40.1) [47] L/h | CLss/F, mean ± SD (MAD Day 14, 200 mg BID fed): 43.7 ± 20.6 L/h | FLrel (relative fluctuation), geometric mean (MAD Day 14, 200 mg BID fed): (44.7) [27] % | R ac (accumulation ratio), mean ± SD (MAD Day 14, 200 mg BID fed): 4.65 ± 0.654 | R ac Cmax (accumulation ratio based on C max), mean ± SD (MAD Day 14, 200 mg BID fed): 3.91 ± 0.612 | R ac, geometric mean (MAD Day 14, 200 mg BID fed): (4.60) [14] | V z/F, geometric mean (MAD Day 14, 200 mg BID fed): (1,380) [62] L | V z/F, mean ± SD (MAD Day 14, 200 mg BID fed): 1,590 ± 983 L | t 1/2z, geometric mean (MAD Day 14, 200 mg BID fed): (23.9) [14] h | t 1/2z, mean ± SD (MAD Day 14, 200 mg BID fed): 24.1 ± 3.28 h | t max, median (min, max) (MAD Day 14, 200 mg BID fed): 3.00 (2.00, 8.00) h | AUC0-tau, geometric mean (MAD Day 14, 300 mg BID fed): (9,290) [27] ng·h/mL | AUC0-tau, mean ± SD (MAD Day 14, 300 mg BID fed): 9,670 ± 2,650 ng·h/mL | C av, geometric mean (MAD Day 14, 300 mg BID fed): (774) [27] ng/mL | C av, mean ± SD (MAD Day 14, 300 mg BID fed): 806 ± 221 ng/mL | C max, geometric mean (MAD Day 14, 300 mg BID fed): (947) [27] ng/mL | C max, mean ± SD (MAD Day 14, 300 mg BID fed): 982 ± 261 ng/mL | C trough, geometric mean (MAD Day 14, 300 mg BID fed): (639) [32] ng/mL | C trough, mean ± SD (MAD Day 14, 300 mg BID fed): 676 ± 215 ng/mL | CLss/F, geometric mean (MAD Day 14, 300 mg BID fed): (32.3) [37] L/h | CLss/F, mean ± SD (MAD Day 14, 300 mg BID fed): 33.9 ± 12.7 L/h | FLrel (relative fluctuation), geometric mean (MAD Day 14, 300 mg BID fed): (46.1) [29] % | R ac (accumulation ratio), mean ± SD (MAD Day 14, 300 mg BID fed): 4.40 ± 1.22 | R ac Cmax (accumulation ratio based on C max), mean ± SD (MAD Day 14, 300 mg BID fed): 3.62 ± 0.861 | R ac, geometric mean (MAD Day 14, 300 mg BID fed): (4.25) [28] | V z/F, geometric mean (MAD Day 14, 300 mg BID fed): (991) [29] L | V z/F, mean ± SD (MAD Day 14, 300 mg BID fed): 1,030 ± 299 L | t 1/2z, geometric mean (MAD Day 14, 300 mg BID fed): (21.3) [23] h | t 1/2z, mean ± SD (MAD Day 14, 300 mg BID fed): 21.7 ± 4.92 h | t max, median (min, max) (MAD Day 14, 300 mg BID fed): 3.00 (2.00, 6.00) h | CLR (renal clearance), mean ± SD (100 mg BID fed): 5.16 ± 2.10 L/h | CLR, geometric mean (100 mg BID fed): (4.83) [41] L/h | CLR (renal clearance), mean ± SD (100 mg QD fasted): 5.53 ± 1.67 L/h | CLR, geometric mean (100 mg QD fasted): (5.30) [30] L/h | CLR (renal clearance), mean ± SD (200 mg BID fed): 4.62 ± 0.862 L/h | CLR, geometric mean (200 mg BID fed): (4.55) [19] L/h | CLR (renal clearance), mean ± SD (300 mg BID fed): 4.92 ± 0.929 L/h | CLR, geometric mean (300 mg BID fed): (4.85) [19] L/h | accumulation (after QD dosing): 2.52 fold | apparent volume of distribution (healthy participants): > 1,000 L

Source: PMC12166256 (Clinical Pharmacology and Therapeutics, 2025)
